Assay results taken from publication PMC4593394 (ACS chemical biology, 2015).

Tests used:
[1] = tested on: Ub^G76VGFP in HEK293 cells; test: Ub^G76VGFP reporter level, Western blot; type: cell-based; conditions: anti-GFP Western blot
ClpX = ClpX (Escherichia coli, UniProt P0A6H1); test: ClpX ATPase assay; type: biochemical, bacterial
[2] = molecular target: N-ethylmaleimide sensitive factor (NSF) (Cricetulus griseus, UniProt P18708); test: NSF ATPase assay; type: biochemical, Chinese hamster (Cricetulus griseus)
Summary of the method: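 Chinese hamster NSF was expressed in E. coli Rosetta 2(DE3), purified by Talon then Superdex 200, and used at 200 nM in 50 mM Tris pH 7.4, 150 mM KCl, 10 mM MgCl2, 1 mM DTT. Compound (0.0004–100 μM in DMSO) was preincubated 10 min at 21 °C, then 100 μM ATP was added. IC50 was fitted from % inhibition on a semi-log plot.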

XBP1s in HEK293 cells = test: Unfolded protein response: XBP1 splicing, Western blot; type: cell-based; conditions: anti-XBP1 Western blot
Summary of the method: (§1)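 HEK293 cells were treated with compound in DMEM/10% FBS for 24 h and lysed in SDS sample buffer with sonication. Lysates were run on 4–20% gradient SDS-PAGE and transferred to nitrocellulose, blocked 1 h in 5% milk, then probed with 1:1000 anti-ubiquitin, anti-XBP1s (spliced […] band) or anti-LC3 I/II (LC3-II lowest band). Secondaries were used at 1:3000 with chemiluminescent detection; lamin A or GAPDH served as loading controls.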

[3] = tested on: total ubiquitylated proteins in HEK293 cells; test: Total ubiquitylation, Western blot; type: cell-based; conditions: anti-ubiquitin antibody
Summary of the method: as §1

p97–Cys0 = p97–Cys0 (Homo sapiens, UniProt P55072, C105V/C174V/C184V/C209A/C415V/C522A/C535V/C572V/C691V/C695V/C69V/C77V); test: ATPase assay, cysteine-less p97 variant; type: biochemical
Summary of the method: (§2)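 His-tagged p97 variants were expressed from pET14b in E. coli BL21(DE3) and purified on Talon resin; C522A and C209A were also run on Superose 6. Enzyme (100 nM) was in 50 mM Tris pH 7.4, 150 mM KCl, 10 mM MgCl2, 1 mM DTT. Compound (0.0004–100 μM, 12 points, DMSO) was preincubated 10 min at 21 °C. 100 μM ATP was added at 21 °C. IC50 came from % inhibition versus log concentration.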

p97–C522A = p97–C522A (Homo sapiens, UniProt P55072, C522A); test: ATPase assay, p97 C522A variant; type: biochemical
Summary of the method: as §2

[4] = tested on: actin (phalloidin), vimentin, and annexin II; test: Immunofluorescence of structural proteins; type: cell-based; conditions: HEK293 cells, 4 h, concentrations used in the cellular studies
wild-type p97 (wt-p97) = wild-type p97 (wt-p97) (Homo sapiens, UniProt P55072); test: Analysis of covalent reactivity: p97 ATPase activity after dialysis; type: biochemical; conditions: 1 μM compound, 1 μM p97, 2 mM ATP
Summary of the method: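 His-tagged wild-type p97 (pET14b, E. coli BL21(DE3), Talon-purified; 1 μM) was incubated with 1 μM compound in Tris/KCl/MgCl2/DTT buffer pH 7.4 at 4 °C 12 h, 21 °C 6 h or 37 °C 2 h; 1% DMSO served as control. The mixture was dialysed against buffer exchanged three times at 2-h intervals.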

GroEL = GroEL (Escherichia coli, UniProt P0A6F5); test: biochemical; parameters: species or system E. coli
p97–C209A = p97–C209A (Homo sapiens, UniProt P55072, C209A); test: ATPase assay, p97 C209A variant; type: biochemical
Summary of the method: as §2

wt p97 = wt p97 (Homo sapiens, UniProt P55072); test: p97 ATPase assay; type: biochemical
Summary of the method: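 Test compound in DMSO (0.0004–100 μM) preincubated 10 min at 21 °C, then 100 μM ATP added at 21 °C. IC50 fitted from % inhibition versus log concentration. Screen: 100 μM pure compounds, EDTA positive control.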

20S proteasome = 20S proteasome (Homo sapiens, UniProt P20618+P28074); test: 20S proteasome chymotrypsin-like activity; type: biochemical; conditions: 1.2 nM 20S proteasome, Suc-LLVY-AMC
Summary of the method: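 Kit-supplied 20S proteasome (1.2 nM final) was preincubated with test compound (eight-point, 3-fold serial dilutions) in kit reaction buffer at 37 °C for 10 min. Then 50 μM Suc-LLVY-AMC was added, followed by 1 h at 37 °C. AMC fluorescence was read at ex 380/em 440 nm. IC50 was taken from a semi-log plot of relative fluorescence versus concentration.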

in vitro [5] = conditions: human
in vitro [6] = conditions: human; remark: listed apart in the source
in vitro [7] = conditions: human; remark: listed apart in the source
in vitro [8] = conditions: human; remark: listed apart in the source
in vitro [9] = conditions: human; remark: listed apart in the source
in vitro [10] = conditions: human; remark: listed apart in the source

wt p97, sequence (P55072 whole entry): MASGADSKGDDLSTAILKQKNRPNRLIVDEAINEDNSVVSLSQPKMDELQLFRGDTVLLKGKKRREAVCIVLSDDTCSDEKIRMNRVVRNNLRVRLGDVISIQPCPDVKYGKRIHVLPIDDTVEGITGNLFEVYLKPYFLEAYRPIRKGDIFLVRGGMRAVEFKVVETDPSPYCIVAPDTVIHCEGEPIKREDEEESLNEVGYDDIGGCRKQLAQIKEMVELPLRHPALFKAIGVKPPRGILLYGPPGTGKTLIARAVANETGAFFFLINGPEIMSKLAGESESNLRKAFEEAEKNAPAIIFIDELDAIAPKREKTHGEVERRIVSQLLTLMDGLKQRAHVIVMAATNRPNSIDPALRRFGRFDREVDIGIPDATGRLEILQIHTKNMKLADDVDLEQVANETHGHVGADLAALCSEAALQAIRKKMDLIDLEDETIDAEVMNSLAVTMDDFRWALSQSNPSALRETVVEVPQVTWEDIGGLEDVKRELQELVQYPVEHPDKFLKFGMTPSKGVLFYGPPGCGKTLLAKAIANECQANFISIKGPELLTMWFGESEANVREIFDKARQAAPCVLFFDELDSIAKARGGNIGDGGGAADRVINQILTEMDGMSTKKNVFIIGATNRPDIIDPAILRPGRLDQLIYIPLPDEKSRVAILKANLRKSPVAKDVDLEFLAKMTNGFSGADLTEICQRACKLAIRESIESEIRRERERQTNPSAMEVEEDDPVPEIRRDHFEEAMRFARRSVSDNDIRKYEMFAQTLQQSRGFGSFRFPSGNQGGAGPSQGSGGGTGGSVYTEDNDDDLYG
ClpX, sequence (P0A6H1 whole entry): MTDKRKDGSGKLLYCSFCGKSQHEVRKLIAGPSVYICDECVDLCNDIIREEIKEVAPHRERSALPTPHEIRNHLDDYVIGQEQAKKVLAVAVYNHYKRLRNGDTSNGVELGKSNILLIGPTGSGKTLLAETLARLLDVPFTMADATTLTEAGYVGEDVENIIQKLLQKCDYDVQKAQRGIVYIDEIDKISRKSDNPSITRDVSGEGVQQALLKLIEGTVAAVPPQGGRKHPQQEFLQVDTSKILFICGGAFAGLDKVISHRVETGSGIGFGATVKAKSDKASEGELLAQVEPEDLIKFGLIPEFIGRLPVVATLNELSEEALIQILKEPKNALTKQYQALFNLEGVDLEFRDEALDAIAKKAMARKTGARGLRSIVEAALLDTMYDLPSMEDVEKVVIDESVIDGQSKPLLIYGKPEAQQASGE
p97–C209A, sequence (P55072 whole entry C209A): as the sequence (P55072 whole entry) above, with C209A counted along it
GroEL, sequence (P0A6F5 2-548): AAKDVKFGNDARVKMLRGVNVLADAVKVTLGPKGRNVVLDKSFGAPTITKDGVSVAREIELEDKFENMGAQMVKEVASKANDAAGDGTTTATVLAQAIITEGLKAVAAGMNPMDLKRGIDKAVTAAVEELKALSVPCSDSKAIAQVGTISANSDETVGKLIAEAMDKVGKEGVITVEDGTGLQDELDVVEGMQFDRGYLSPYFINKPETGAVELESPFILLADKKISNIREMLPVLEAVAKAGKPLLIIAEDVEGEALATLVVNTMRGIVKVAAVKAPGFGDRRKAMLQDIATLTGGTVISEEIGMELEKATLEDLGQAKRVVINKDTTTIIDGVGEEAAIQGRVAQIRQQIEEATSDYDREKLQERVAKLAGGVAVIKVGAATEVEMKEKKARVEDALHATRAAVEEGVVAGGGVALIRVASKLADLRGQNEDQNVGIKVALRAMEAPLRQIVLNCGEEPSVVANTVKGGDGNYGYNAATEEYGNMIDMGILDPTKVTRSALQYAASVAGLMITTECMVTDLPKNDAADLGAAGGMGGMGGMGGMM
p97–Cys0, sequence (P55072 whole entry C69V/C77V/C105V/C174V/C184V/C209A/C415V/C522A/C535V/C572V/C691V/C695V): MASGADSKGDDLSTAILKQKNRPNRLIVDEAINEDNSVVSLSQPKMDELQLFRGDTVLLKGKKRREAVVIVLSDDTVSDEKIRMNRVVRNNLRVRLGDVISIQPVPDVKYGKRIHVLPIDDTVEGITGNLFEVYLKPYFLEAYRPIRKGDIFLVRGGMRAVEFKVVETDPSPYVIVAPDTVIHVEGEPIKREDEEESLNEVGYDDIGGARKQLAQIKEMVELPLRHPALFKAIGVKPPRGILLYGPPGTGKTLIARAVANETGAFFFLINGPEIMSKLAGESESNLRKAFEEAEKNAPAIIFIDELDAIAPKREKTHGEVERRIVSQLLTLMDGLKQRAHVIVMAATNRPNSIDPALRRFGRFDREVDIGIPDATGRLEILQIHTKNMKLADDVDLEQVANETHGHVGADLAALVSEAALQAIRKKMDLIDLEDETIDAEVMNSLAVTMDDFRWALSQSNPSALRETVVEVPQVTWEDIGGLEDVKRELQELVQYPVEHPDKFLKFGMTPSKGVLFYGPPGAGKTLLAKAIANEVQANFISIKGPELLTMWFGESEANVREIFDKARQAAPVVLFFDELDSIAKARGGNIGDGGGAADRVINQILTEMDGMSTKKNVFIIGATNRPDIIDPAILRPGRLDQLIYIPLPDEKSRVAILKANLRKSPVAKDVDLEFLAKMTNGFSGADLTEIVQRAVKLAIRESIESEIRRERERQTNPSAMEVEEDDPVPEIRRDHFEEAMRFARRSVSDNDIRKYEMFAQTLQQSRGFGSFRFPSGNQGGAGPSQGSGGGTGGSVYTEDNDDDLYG
p97–C522A, sequence (P55072 whole entry C522A): as the sequence (P55072 whole entry) above, with C522A counted along it
N-ethylmaleimide sensitive factor (NSF), sequence (P18708 whole entry): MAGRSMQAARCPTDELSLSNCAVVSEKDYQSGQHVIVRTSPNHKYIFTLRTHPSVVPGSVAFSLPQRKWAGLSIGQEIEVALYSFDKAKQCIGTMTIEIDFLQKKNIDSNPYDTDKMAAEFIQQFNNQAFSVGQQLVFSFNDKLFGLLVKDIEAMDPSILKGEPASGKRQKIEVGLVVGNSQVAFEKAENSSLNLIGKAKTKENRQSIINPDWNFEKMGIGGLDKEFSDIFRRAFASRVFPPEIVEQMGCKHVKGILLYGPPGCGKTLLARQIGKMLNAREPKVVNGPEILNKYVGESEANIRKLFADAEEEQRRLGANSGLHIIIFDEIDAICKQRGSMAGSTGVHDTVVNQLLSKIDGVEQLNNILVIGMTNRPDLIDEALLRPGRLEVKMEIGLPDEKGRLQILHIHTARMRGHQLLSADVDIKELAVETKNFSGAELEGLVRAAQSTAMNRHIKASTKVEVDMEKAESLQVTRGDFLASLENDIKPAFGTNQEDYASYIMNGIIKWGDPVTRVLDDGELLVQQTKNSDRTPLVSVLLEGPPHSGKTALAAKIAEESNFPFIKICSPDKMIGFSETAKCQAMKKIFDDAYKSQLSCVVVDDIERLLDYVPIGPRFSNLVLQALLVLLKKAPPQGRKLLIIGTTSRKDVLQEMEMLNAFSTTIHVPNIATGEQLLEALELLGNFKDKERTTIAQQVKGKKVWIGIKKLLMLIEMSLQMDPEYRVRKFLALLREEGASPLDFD
wild-type p97 (wt-p97), sequence (P55072 whole entry): as the sequence (P55072 whole entry) above

Compound	IC50 (ClpX) [µM]	IC50 [2] [µM]	IC50 (p97–Cys0) [µM]	IC50 (p97–C522A) [µM]	IC50 (GroEL) [µM]	IC50 (p97–C209A) [µM]	IC50 (wt p97) [µM]	further results
CC1=C(CO)C(=O)O[C@@H]([C@@H](C)[C@H]2CC[C@H]3[C@@H]4C[C@H]5O[C@]56[C@@H](O)C=CC(=O)[C@]6(C)[C@H]4CC[C@]23C)C1 [Compound 1, withaferin A]	> 200	> 200	> 200	> 200	> 200	24.9 ± 1.91	44 ± 0.21	level of Ub^G76VGFP reporter [1]: dose-dependent, higher levels of reporter; increase in XBP1s (XBP1s in HEK293 cells): did show an increase; total ubiquitylation [3]: increased; effects on structural proteins [4]: did not see effects; inhibition of p97 ATPase remaining after extensive dialysis (wild-type p97 (wt-p97)): slight inhibition remained; inhibition of p97 in initial screen (wt p97; 100 μM for pure compounds, 384-well plate): moderate inhibition; effect of ATP concentration on the IC50 value (wt p97; varied ATP concentration): distinct shift in the IC50 value; inhibition of the 20S proteasome (20S proteasome): inhibit
CC1=C(CO)C(=O)O[C@@H]([C@@H](C)[C@H]2CC[C@H]3[C@@H]4C[C@H]5O[C@]56[C@@H](O)[C@@H](O)CC(=O)[C@]6(C)[C@H]4CC[C@]23C)C1 [Compound 14, viscosalactone B]	> 200	> 200	> 200	> 200	> 200	> 200	> 200	IC50 at 48 h (in vitro [5]): > 100 µM; IC50 at 48 h (in vitro [6]): > 100 µM; IC50 at 48 h (in vitro [7]): > 100 µM; IC50 at 48 h (in vitro [8]): > 100 µM; IC50 at 48 h (in vitro [9]): > 100 µM; IC50 at 48 h (in vitro [10]): > 100 µM
